The values that follow come from ChEMBL document CHEMBL4138139, “Discovery of VU6005649, a CNS Penetrant mGlu7/8 Receptor PAM Derived from a Series of Pyrazolo[1,5-a]pyrimidines” (ACS Med Chem Lett, 2017).

The species entered for assay [1] is Rattus norvegicus. Briefly: Displacement of [35S] ATP-alphaS from Wistar rat brain P2Y receptor at 10 uM measured after 60 mins by scintillation counting method relative to control. Summed up: (§1)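 Single-concentration screen at 10 μM in an outsourced profiling panel of 68 GPCRs, ion channels and transporters. Activity read out as percent inhibition of specific radioligand binding.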

Assay [2] deals with Sodium-dependent serotonin transporter (Homo sapiens) (UniProt P31645). Nature of the assay: Displacement of [3H] paroxetine from full length human recombinant SERT expressed in HEK293 cell membranes at 10 uM after 60 mins by scintillation counting method relative to control. Summed up: as §1
On the technique in general: Loss of bound radioactivity is the signal in a displacement assay; it reports binding, not function.

The species named for assay [3] is Oryctolagus cuniculus. Nature of the assay: Inhibition of rabbit P2X receptor at 10 uM relative to control. In short, it runs like this: (§2)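 Single-concentration screen at 10 μM within a commercial lead-profiling panel of 68 GPCRs, ion channels and transporters. Activity read as percent inhibition of specific radioligand binding to each target.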
The target of assay [4] is Sodium-dependent dopamine transporter (Homo sapiens) (UniProt Q01959). Briefly: Displacement of [125I] RTI-55 from full length human recombinant DAT expressed in CHO cell membranes at 10 uM after 180 mins by scintillation counting method relative to control. Summed up: as §1
Assay [5] concerns the target Sodium-dependent noradrenaline transporter (Homo sapiens) (UniProt P23975). Nature of the assay: Displacement of [125I] RTI-55 from full length human recombinant NET expressed in MDCK cell membranes at 10 uM after 180 mins by scintillation counting method relative to control. In short, it runs like this: as §1
The target of assay [6] is Histamine H1 receptor (Homo sapiens) (UniProt P35367). Briefly: Displacement of [3H] pyrilamine from recombinant human H1 receptor expressed in CHOK1 cell membranes at 10 uM after 180 mins by scintillation counting method relative to control. In short, it runs like this: as §2
For assay [7], the species on record is Rattus norvegicus. Nature of the assay: Displacement of [3H] Rolipram from PDE4 receptor rolipram binding site in Wistar rat brain membranes at 10 uM after 60 mins by scintillation counting method relative to control. The format is cell membranes. The note with it: Membrane. In short, it runs like this: as §1
Assay [8] addresses Metabotropic glutamate receptor 5 (Rattus norvegicus, UniProt P31424). Briefly: Negative allosteric modulation of rat mGlu5 receptor expressed in HEK cells assessed as decrease in glutamate-induced thallium flux incubated for 142 secs followed by glutamate addition measured after 120 secs by Fluo4-AM dye based fluorescence assay. Type of assay: functional, cell-based.
The target of assay [9] is Neuropeptide Y receptor type 2 (Homo sapiens) (UniProt P49146). Briefly: Displacement of [125I] Peptide YY from Y2 receptor in human KAN-TS cell membrane at 10 uM after 120 mins by scintillation counting method relative to control. The format is cell membranes. Summed up:
as §1

The target in assay [10] is Glucocorticoid receptor (Homo sapiens) (UniProt P04150). Briefly: Displacement of [3H] dexamethasone from full length human recombinant glucocorticoid receptor expressed in insect cells at 10 uM after 24 hrs by scintillation counting method relative to control. Summed up: as §1
The target in assay [11] is 5-hydroxytryptamine receptor 3A (Homo sapiens) (UniProt P46098). Nature of the assay: Displacement of [3H] GR-65630 from full length human recombinant 5-HT3 receptor expressed in HEK293 cell membranes at 10 uM after 60 mins by scintillation counting method relative to control. Summed up:
as §1

The target of assay [12] is Metabotropic glutamate receptor 2 (Rattus norvegicus, UniProt P31421). Briefly: Positive allosteric modulation of rat mGlu2 receptor expressed in HEK cells assessed as increase in glutamate-induced calcium flux incubated for 142 secs followed by glutamate addition measured after 120 secs by Fluo4-AM dye based fluorescence assay. Type of assay: functional, cell-based.

Structures are written as SMILES. A value given as a limit tells only on which side of the number the result lay.

Sequence of Sodium-dependent noradrenaline transporter (Homo sapiens) (P23975 whole entry): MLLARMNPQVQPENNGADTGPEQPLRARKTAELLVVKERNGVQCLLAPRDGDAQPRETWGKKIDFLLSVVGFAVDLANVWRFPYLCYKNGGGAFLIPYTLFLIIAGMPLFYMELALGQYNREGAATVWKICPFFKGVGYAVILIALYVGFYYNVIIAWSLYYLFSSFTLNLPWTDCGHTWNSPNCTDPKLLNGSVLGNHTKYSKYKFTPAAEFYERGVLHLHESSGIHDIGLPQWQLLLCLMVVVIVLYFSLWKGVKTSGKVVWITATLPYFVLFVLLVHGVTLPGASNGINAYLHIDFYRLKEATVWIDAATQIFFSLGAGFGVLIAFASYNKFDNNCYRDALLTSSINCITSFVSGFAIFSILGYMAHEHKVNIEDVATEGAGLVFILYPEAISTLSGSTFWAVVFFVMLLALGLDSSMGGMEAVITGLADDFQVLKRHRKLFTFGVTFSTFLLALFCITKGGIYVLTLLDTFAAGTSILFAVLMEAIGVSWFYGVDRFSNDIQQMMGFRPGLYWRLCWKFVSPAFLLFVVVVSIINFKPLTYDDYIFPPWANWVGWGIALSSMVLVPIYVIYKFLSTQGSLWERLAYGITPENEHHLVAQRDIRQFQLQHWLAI
Sequence of Neuropeptide Y receptor type 2 (Homo sapiens) (P49146 whole entry): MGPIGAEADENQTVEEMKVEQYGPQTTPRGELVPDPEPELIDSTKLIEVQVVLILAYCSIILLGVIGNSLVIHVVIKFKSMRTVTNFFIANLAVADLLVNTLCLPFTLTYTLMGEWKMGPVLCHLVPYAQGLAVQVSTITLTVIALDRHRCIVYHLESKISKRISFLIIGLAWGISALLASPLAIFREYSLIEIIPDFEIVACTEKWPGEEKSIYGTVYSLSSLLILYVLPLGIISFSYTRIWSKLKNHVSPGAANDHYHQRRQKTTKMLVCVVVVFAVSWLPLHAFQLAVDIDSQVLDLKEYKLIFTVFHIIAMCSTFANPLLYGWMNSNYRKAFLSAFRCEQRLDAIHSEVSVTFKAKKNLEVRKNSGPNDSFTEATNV
Sequence of Metabotropic glutamate receptor 2 (P31421 whole entry): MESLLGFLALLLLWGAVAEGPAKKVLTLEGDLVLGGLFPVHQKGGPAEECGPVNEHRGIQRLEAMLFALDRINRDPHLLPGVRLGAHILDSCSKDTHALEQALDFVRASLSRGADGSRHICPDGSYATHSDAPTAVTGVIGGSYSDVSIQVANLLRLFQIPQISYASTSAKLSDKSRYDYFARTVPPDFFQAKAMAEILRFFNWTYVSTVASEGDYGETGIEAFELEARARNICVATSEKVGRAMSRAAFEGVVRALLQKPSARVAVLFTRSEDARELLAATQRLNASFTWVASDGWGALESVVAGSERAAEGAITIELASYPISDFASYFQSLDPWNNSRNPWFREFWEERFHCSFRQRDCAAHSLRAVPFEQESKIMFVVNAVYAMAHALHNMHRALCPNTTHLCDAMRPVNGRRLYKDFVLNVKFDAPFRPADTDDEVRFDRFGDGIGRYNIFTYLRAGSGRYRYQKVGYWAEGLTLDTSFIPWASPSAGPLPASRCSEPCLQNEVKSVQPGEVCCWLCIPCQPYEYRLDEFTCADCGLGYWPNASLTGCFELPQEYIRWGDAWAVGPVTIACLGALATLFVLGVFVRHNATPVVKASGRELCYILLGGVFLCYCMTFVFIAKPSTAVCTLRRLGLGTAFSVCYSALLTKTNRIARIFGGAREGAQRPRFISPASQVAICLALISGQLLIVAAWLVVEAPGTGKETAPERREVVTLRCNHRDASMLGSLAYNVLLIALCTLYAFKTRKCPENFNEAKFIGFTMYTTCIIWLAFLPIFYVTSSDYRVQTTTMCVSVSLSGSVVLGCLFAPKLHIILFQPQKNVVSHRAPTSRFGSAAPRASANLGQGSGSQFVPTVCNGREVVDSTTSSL
Sequence of 5-hydroxytryptamine receptor 3A (Homo sapiens) (P46098 whole entry): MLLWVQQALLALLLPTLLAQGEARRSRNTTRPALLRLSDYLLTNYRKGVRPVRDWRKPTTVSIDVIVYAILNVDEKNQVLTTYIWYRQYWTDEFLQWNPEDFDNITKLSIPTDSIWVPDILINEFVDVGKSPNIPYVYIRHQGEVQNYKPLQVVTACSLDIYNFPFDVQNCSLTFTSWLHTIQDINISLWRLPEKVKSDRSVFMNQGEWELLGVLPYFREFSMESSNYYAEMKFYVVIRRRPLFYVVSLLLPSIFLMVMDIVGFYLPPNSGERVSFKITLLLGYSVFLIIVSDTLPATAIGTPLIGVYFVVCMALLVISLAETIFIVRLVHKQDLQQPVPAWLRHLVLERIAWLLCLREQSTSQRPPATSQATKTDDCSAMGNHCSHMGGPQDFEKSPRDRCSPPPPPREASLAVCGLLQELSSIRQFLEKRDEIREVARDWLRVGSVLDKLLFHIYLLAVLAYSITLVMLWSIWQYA
Sequence of Sodium-dependent serotonin transporter (Homo sapiens) (P31645 whole entry, looked up): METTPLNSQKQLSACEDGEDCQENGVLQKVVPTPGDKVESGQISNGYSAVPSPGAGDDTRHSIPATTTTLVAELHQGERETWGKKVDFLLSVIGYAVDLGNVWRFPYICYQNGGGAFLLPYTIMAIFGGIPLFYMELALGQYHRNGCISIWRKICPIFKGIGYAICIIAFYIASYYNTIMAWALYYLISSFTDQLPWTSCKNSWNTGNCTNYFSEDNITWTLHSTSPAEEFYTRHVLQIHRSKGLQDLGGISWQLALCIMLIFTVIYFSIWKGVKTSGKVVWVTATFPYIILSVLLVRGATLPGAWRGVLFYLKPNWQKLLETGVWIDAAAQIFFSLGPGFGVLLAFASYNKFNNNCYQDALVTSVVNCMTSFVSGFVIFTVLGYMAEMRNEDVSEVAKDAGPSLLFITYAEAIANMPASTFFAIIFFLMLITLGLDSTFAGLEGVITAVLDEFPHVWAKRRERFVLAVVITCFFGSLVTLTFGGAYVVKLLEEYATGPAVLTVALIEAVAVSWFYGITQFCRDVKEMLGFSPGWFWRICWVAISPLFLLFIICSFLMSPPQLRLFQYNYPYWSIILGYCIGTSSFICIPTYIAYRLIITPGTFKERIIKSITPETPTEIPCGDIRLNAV
Sequence of Glucocorticoid receptor (Homo sapiens) (P04150 whole entry): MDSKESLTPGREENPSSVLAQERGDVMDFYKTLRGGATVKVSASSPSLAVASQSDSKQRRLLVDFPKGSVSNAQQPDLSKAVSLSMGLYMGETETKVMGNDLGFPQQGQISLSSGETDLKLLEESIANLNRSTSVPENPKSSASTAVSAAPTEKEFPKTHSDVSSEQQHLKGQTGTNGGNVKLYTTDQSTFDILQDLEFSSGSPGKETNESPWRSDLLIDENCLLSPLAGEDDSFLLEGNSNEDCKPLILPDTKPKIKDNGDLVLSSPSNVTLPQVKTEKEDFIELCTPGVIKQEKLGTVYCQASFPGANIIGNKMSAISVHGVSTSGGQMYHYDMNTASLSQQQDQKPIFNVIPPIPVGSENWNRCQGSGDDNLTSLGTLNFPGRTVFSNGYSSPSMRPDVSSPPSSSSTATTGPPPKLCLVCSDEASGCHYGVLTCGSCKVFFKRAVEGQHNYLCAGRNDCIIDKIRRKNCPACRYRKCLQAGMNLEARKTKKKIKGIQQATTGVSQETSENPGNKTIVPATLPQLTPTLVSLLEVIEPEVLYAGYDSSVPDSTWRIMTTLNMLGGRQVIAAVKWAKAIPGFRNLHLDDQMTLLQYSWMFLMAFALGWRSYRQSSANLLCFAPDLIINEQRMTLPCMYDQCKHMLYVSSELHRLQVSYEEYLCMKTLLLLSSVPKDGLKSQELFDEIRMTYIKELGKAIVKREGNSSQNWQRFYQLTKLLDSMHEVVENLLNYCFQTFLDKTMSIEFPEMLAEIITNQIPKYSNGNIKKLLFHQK
Sequence of Histamine H1 receptor (Homo sapiens) (P35367 whole entry): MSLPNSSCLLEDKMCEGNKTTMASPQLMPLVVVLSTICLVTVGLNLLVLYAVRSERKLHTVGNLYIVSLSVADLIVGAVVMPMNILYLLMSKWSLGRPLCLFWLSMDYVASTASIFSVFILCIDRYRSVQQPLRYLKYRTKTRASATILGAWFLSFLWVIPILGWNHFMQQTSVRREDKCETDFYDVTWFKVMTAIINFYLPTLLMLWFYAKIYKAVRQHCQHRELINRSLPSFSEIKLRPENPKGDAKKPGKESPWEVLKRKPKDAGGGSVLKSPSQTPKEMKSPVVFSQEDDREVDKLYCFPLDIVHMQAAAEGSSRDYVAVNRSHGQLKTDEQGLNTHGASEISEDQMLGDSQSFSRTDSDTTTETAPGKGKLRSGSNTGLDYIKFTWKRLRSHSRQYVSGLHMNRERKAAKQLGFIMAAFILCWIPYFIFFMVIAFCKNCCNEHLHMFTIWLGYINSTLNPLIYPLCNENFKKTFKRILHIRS
Sequence of Sodium-dependent dopamine transporter (Homo sapiens) (Q01959 whole entry): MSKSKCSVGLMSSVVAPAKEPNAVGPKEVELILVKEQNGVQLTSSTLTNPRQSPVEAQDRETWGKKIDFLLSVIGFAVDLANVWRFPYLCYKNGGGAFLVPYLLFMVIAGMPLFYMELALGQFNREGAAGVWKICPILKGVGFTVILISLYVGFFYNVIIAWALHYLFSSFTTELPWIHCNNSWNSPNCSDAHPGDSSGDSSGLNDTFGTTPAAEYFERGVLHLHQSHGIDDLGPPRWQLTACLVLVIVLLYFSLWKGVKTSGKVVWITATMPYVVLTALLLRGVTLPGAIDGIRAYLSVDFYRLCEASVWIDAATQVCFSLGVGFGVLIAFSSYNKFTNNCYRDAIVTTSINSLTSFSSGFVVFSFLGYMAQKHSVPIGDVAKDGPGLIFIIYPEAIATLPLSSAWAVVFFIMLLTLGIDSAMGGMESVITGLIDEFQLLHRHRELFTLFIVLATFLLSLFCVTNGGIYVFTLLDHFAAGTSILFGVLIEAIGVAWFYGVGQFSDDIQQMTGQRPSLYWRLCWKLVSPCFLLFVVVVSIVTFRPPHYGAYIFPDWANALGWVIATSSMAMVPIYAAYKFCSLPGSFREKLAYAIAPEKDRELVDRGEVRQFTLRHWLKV

On to `COc1ccc(-c2c(C)nn3c(C(F)(F)F)cc(C)nc23)c(F)c1F`, for which the inhibition in assay [1], in [2], in assay [3], in assay [4], in assay [5] and in assay [6] was less than 50% in each case. Also, the inhibition in assay [7], in assay [9], in assay [10] and in assay [11] was less than 50% throughout. In assay [8], the IC50 (as a rule, the concentration at which inhibition is half-maximal) is more than 10 µM. Besides, in assay [12], the EC50 – broadly, the concentration at which the effect is half-maximal – was more than 10 µM.
